The text below walks through data of ChEMBL document CHEMBL1126204, “Nucleic acid related compounds. 74. Synthesis and biological activity of 2'(and 3')-deoxy-2'(and 3')-methylenenucleoside analogues that function as mechanism-based inhibitors of S-adenosyl-L-homocysteine hydrolase and/or ribonucleotide reductase” (J Med Chem, 1992).

pIC50: −log10 of the molar value.

System in one assay: not listed separately
In words: In vitro inhibition of Molt/4f (Human T-lymphoblast) cell proliferation. It is filed as functional.
Settings: not given
The procedure, abridged:
(§1)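 Human Molt/4F, MT-4, and Raji cells (wild-type, TK⁻ or dCK⁻) in RPMI-1640 with 10% inactivated FCS, 2 mM L-glutamine and 0.075% NaHCO₃, seeded at 7.5 × 10⁵ cells/mL with compound (0.001–500 µM). Incubated 3 days at 37 °C in humidified CO₂; viable cells counted by Coulter counter. IC₅₀ = 50% reduction in viable cells; means of 2–4 independent experiments.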
For orientation: pIC50 means −log10 of the IC50, conventionally taken in molar units. For the compound `C=C1[C@H](n2ccc(=O)[nH]c2=O)O[C@H](CO)[C@H]1O`, the negative-log IC50 (pIC50) was less than 3.30.
The compound `C=C1[C@H](n2cnc3c(N)nc(N)nc32)O[C@H](CO)[C@H]1O` had a negative logarithm of the IC50 (pIC50) of 4.66.
Still for that read-out and setting: to `C=C1[C@@H](O)[C@H](n2ccc(N)nc2=O)O[C@@H]1CO` belongs 3.76.

The subject of the next assay is L1210. Description: Antitumor activity in mice bearing L1210 murine leukemia cell line at a dose of 25 mg/kg/day. It is filed as functional, Mus musculus.
Settings: not given
In short, it runs like this: (§2)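 DBA/2 mice (20 g) inoculated ip with 10⁶ L1210 leukemia cells; test agent given ip once daily for 5 successive days beginning 1 day after inoculation, dissolved in Eagle's MEM containing 2.5% Tween (250 μL injection). Untreated tumor-bearing controls; read-out mean survival time in days, 7–15 mice per group.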
`C=C1[C@H](n2cnc3c(N)nc(N)nc32)O[C@H](CO)[C@H]1O` came in with a Mean survival time of 8.7 days.

The subject of another assay is L1210. In words: Antitumor activity in mice bearing L1210 murine leukemia cell line at a dose of 50 mg/kg/day.
Settings: not given
It is filed as functional, Mus musculus. In short, it runs like this:
as §2
With `C=C1[C@H](n2cnc3c(N)nc(N)nc32)O[C@H](CO)[C@H]1O`, the Mean survival time stood at 3 days.

Another assay relates to CEM (Homo sapiens). In words: Concentration required to inhibit the proliferation of human T-lymphocyte CEM/o cells by 50%.
Settings: not given
Consider `C=C1[C@H](n2cnc3c(N)nc(N)nc32)O[C@H](CO)[C@H]1O`, for which the negative logarithm of the IC50 (pIC50) was 5.11.

System in a further assay: not listed separately
In words: Concentration required to inhibit the proliferation of human T-lymphocyte CEM cells by 50% in presence exogenous necleoside Ado (100 uM). It is filed as functional, cell-based. The following applies: CCRF-CEM, in the assay text read “1000 uM” for “100 uM”. The procedure, abridged: (§3)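 CEM human T-lymphocytes in RPMI-1640 with 10% inactivated FCS, 2 mM L-glutamine and 0.075% NaHCO₃. Test compound (0.001–500 µM) was co-added with the stated subtoxic exogenous nucleoside(s). Incubated 3 days at 37 °C in humidified CO₂, then viable cells counted by Coulter counter. IC₅₀ is the level giving 50% fewer viable cells; means of 2–4 independent experiments.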
For the compound `C=C1[C@H](n2cnc3c(N)nc(N)nc32)O[C@H](CO)[C@H]1O`, the negative-log IC50 (pIC50) was 4.68.

Another assay relates to Raji. In words: Inhibition of human tumor B-lymphoblast Raji/O cell proliferation. It is filed as functional, cell-based.
Settings: not given
In short, it runs like this: as §1
The compound `C=C1[C@@H](O)[C@H](n2ccc(N)nc2=O)O[C@@H]1CO` had a pIC50 of 4.48.

The test system of another assay is L1210. Description: Concentration required to inhibit the proliferation of L1210 murine leukemia cell line by 50% in presence exogenous necleosides dCyd+Ado (100 uM). It is filed as functional, cell-based. The following applies: Mus musculus, in the assay text read “1000 uM” for “100 uM”. In short, it runs like this:
(§4)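 L1210 murine leukemia cells in Eagle's MEM with 10% inactivated fetal calf serum, 2 mM L-glutamine and 0.075% NaHCO₃. 5 × 10⁵ cells/mL were exposed to test compound (0.001–500 µM) together with the stated exogenous nucleoside at subtoxic level. Incubated 2 days at 37 °C in humidified CO₂. Viable cells were counted by Coulter counter. IC₅₀ = 50% reduction in viable cell number; mean of 2–4 independent experiments.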
For the compound `C=C1[C@H](n2cnc3c(N)nc(N)nc32)O[C@H](CO)[C@H]1O`, the negative-log IC50 (pIC50) was 4.39.

The test system of a further assay is Raji. In words: Inhibition of human tumor B-lymphoblast Raji/dCK-(dcyd kinase deficient) cell proliferation. It is filed as functional, cell-based.
Settings: not given
In short, it runs like this: as §1
As to `C=C1[C@@H](O)[C@H](n2ccc(N)nc2=O)O[C@@H]1CO`, the pIC50 is less than 3.30.

System in a further assay: not listed separately
In words: Concentration required to inhibit the proliferation of human T-lymphocyte CEM/dCK-(dCyd kinase deficient) cells by 50%.
Settings: not given
Compound `C=C1[C@H](n2cnc3c(N)nc(N)nc32)O[C@H](CO)[C@H]1O` showed a negative logarithm of the IC50 (pIC50) of 3.71.

The subject of a further assay is Raji. Description: Inhibition of human tumor B-lymphoblast Raji/TK-(thymidine kinase deficient) cell proliferation. It is filed as functional, cell-based.
Settings: not given
In short, it runs like this: as §1
On to `C=C1[C@@H](O)[C@H](n2ccc(N)nc2=O)O[C@@H]1CO`, for which the negative-log IC50 (pIC50) is 4.28.

The next assay has as its system L1210. In words: Concentration required to inhibit the proliferation of L1210 murine leukemia cell line by 50% in presence exogenous necleoside Ado (100 uM). It is filed as functional, cell-based. The conditions noted are these: Mus musculus, in the assay text read “1000 uM” for “100 uM”. The procedure, abridged:
as §4
The compound `C=C1[C@H](n2cnc3c(N)nc(N)nc32)O[C@H](CO)[C@H]1O` showed a negative logarithm of the IC50 (pIC50) of 4.32.

System in the next assay: not listed separately
Description: In vitro inhibition of FM3A (murine carcinoma) cell proliferation. It is filed as functional. The following applies: Mus musculus. The procedure, abridged: (§5)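 Murine FM3A or L1210 cells in Eagle's MEM with 10% inactivated FCS, 2 mM L-glutamine and 0.075% NaHCO₃, seeded at 5 × 10⁵ cells/mL with compound (0.001–500 µM). After 2 days at 37 °C in humidified CO₂, viable cells were counted with a Coulter counter. IC₅₀ = 50% fewer viable cells; mean of 2–4 experiments.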
`C=C1[C@H](n2ccc(=O)[nH]c2=O)O[C@H](CO)[C@H]1O` had a negative logarithm of the IC50 (pIC50) of less than 3.30.
For the compound `C=C1[C@H](n2cnc3c(N)nc(N)nc32)O[C@H](CO)[C@H]1O`, the pIC50 was 4.17.
Same read-out and setting: to `C=C1[C@@H](O)[C@H](n2ccc(N)nc2=O)O[C@@H]1CO` belongs less than 3.30.

A further assay has as its system L1210. Description: In vitro inhibition of L1210 (murine leukemia) cell proliferation. The conditions noted are these: Mus musculus. It is filed as functional, cell-based. The procedure, abridged: as §5
`C=C1[C@H](n2ccc(=O)[nH]c2=O)O[C@H](CO)[C@H]1O` had a negative-log IC50 (pIC50) of less than 3.30.
Still for that read-out and setting: to `C=C1[C@H](n2cnc3c(N)nc(N)nc32)O[C@H](CO)[C@H]1O` belongs 5.09; to `C=C1[C@@H](O)[C@H](n2ccc(N)nc2=O)O[C@@H]1CO`, 3.42.

A further assay deals with L1210. In words: Antitumor activity in mice bearing L1210 murine leukemia cell line at a dose of 100 mg/kg/day. It is filed as functional, Mus musculus.
Settings: not given
The procedure, abridged:
as §2
Compound `C=C1[C@H](n2cnc3c(N)nc(N)nc32)O[C@H](CO)[C@H]1O` returned a Mean survival time of 2 days.

For another assay, the system named is L1210. In words: Concentration required to inhibit the proliferation of L1210 murine leukemia cell line by 50% in presence exogenous necleoside dCyd (100 uM). It is filed as functional, cell-based. The following applies: Mus musculus, in the assay text read “1000 uM” for “100 uM”. The procedure, abridged:
as §4
Take `C=C1[C@H](n2cnc3c(N)nc(N)nc32)O[C@H](CO)[C@H]1O`: the pIC50 was 4.80.

For a further assay, the system named is L1210. Description: Antitumor activity in mice bearing L1210 murine leukemia cell line at a dose of 12.5 mg/kg/day. It is filed as functional, Mus musculus.
Settings: not given
In short, it runs like this:
as §2
`C=C1[C@H](n2cnc3c(N)nc(N)nc32)O[C@H](CO)[C@H]1O` had a Mean survival time of 9.1 days.

Another assay concerns L1210. Description: Concentration required to inhibit the proliferation of L1210 murine leukemia cell line by 50% in presence exogenous necleoside Guo (50 uM). It is filed as functional, cell-based. The following applies: Mus musculus. The procedure, abridged: as §4
`C=C1[C@H](n2cnc3c(N)nc(N)nc32)O[C@H](CO)[C@H]1O` had a pIC50 of 4.36.

System in another assay: not listed separately
Description: Concentration required to inhibit the proliferation of human T-lymphocyte CEM/AK-(Ado kinase deficient) cells by 50%.
Settings: not given
With `C=C1[C@H](n2cnc3c(N)nc(N)nc32)O[C@H](CO)[C@H]1O`, the pIC50 was 4.42.

System in another assay: not listed separately
Description: Concentration required to inhibit the proliferation of human T-lymphocyte CEM cells by 50% in presence exogenous necleoside Ado+dCyd (100 uM). It is filed as functional, cell-based. The following applies: CCRF-CEM, in the assay text read “1000 uM” for “100 uM”. In short, it runs like this: as §3
The compound `C=C1[C@H](n2cnc3c(N)nc(N)nc32)O[C@H](CO)[C@H]1O` had a pIC50 of 4.02.

For the next assay, the species on record is Homo sapiens. In words: Concentration required to inhibit the proliferation of human T-lymphocyte CEM/o cells by 50%. It is filed as functional.
Settings: not given
The procedure, abridged:
(§6)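 Wild-type CEM and kinase-deficient sublines (AK⁻, dCK⁻, AK⁻/dCK⁻) grown in RPMI-1640 with 10% inactivated FCS, 2 mM L-glutamine and 0.075% NaHCO₃. Cells were exposed to compound at 0.001–500 µM for 3 days at 37 °C in humidified CO₂. Viable cells counted by Coulter counter; IC₅₀ = 50% reduction in viable cells. Mean of 2–4 independent experiments.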
`C=C1[C@@H](O)[C@H](n2ccc(N)nc2=O)O[C@@H]1CO` had a pIC50 of 4.20.

For the next assay, the system named is MT4. In words: In vitro inhibition of MT-4 (Human T-lymphocyte) cell proliferation. It is filed as functional, cell-based.
Settings: not given
The procedure, abridged: as §1
`C=C1[C@H](n2ccc(=O)[nH]c2=O)O[C@H](CO)[C@H]1O` showed a negative logarithm of the IC50 (pIC50) of less than 3.30.
`C=C1[C@H](n2cnc3c(N)nc(N)nc32)O[C@H](CO)[C@H]1O` showed a pIC50 of less than 3.30.
`C=C1[C@@H](O)[C@H](n2ccc(N)nc2=O)O[C@@H]1CO` showed a pIC50 of 3.92.

The species entered for a further assay is Homo sapiens. Description: Concentration required to inhibit the proliferation of human T-lymphocyte CEM/dCK-(dcyd kinase deficient) cells by 50%.
Settings: not given
It is filed as functional. In short, it runs like this:
as §6
Regarding `C=C1[C@@H](O)[C@H](n2ccc(N)nc2=O)O[C@@H]1CO`, the negative-log IC50 (pIC50) is less than 3.30.

System in the next assay: not listed separately
Description: Concentration required to inhibit the proliferation of human T-lymphocyte CEM cells by 50% in presence exogenous necleoside dCyd (100 uM). It is filed as functional, cell-based. The following applies: CCRF-CEM, in the assay text read “1000 uM” for “100 uM”. The procedure, abridged: as §3
With `C=C1[C@H](n2cnc3c(N)nc(N)nc32)O[C@H](CO)[C@H]1O`, the negative logarithm of the IC50 (pIC50) was 3.88.

System in another assay: not listed separately
Description: Concentration required to inhibit the proliferation of human T-lymphocyte CEM/AK-/dCK-(Ado and dCyd kinase deficient) cells by 50%.
Settings: not given
In turn, `C=C1[C@H](n2cnc3c(N)nc(N)nc32)O[C@H](CO)[C@H]1O` gave a negative-log IC50 (pIC50) of 3.71.
